Experiments:
[1] = molecular target: Human immunodeficiency virus type 1 protease (Human immunodeficiency virus 1, UniProt Q72874); test: Inhibition of HIV-1 protease in vitro.
Procedure, shortened: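 Recombinant HIV-1 protease refolded from E. coli inclusion bodies; substrate peptide H-Val-Ser-Gln-Asn-Tyr-Pro-Ile-Val-OH at 2.5 mM. 30 °C, 100 mM sodium acetate pH 5.5 (MOPS for pH 7), 10% glycerol, 5% ethylene glycol, 0.1% NP-40. Inhibitor added before enzyme, five to seven concentrations; stopped at 30 min with TFA, HPLC; Ki from Dixon plots.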

Vaccinia virus [2] = test: Anti viral activity against vaccinia virus in CV-1 (monkey kidney) cells at 1 uM.; assay type: functional; conditions: Orthopoxvirus vaccinia, CV-1, in Primates
Vaccinia virus [3] = test: Anti viral activity against vaccinia virus in CV-1 (monkey kidney) cells.; assay type: functional, Orthopoxvirus vaccinia; parameters: concentration or dose not given beside the values

| Structure (SMILES) | Ki [1] [nM] | inhibition at 1 µM (Vaccinia virus [2]) [%] | Inhibition (Vaccinia virus [3]) [%] |
| --- | --- | --- | --- |
| COCCOCCOCCOc1ccccc1C(=O)NC(CC1CCCCC1)[C@@H](O)[C@H](O)[C@H](C(=O)N[C@H]1c2ccccc2CC1O)C(C)C (stereo not given in full) | > 200 | – | – |
| CCC(C)[C@H](NC(=O)[C@H](C(C)C)[C@@H](O)[C@H](O)C(CC1CCCCC1)NC(=O)c1ncccc1OCCOCCOCCOC)C(=O)NCc1nc2ccccc2[nH]1 (stereo not given in full) | 100 | 0 | – |
| CCC(C)[C@H](NC(=O)[C@H](C(C)C)[C@@H](O)[C@H](O)[C@H](CC1CCCCC1)NC(=O)c1ncccc1OCCOCCOC)C(=O)NCc1nc2ccccc2[nH]1 (stereo not given in full) | 100 | – | 0 |
| CCC(C)[C@H](NC(=O)[C@H](C(C)C)[C@@H](O)[C@H](O)[C@H](CC1CCCCC1)NC(=O)c1ccccc1OCCOc1ccccc1)C(=O)NCc1nc2ccccc2[nH]1 (stereo not given in full) | 8 | – | 86 |
| CCC(C)[C@H](NC(=O)[C@H](C(C)C)[C@@H](O)[C@H](O)C(CC1CCCCC1)NC(=O)c1ccccc1OCCOCCOCCOC)C(=O)NCc1nc2ccccc2[nH]1 (stereo not given in full) | 10 | 65 | – |
| COCCOCCOc1cccnc1C(=O)N[C@@H](CC1CCCCC1)[C@@H](O)[C@H](O)[C@H](C(=O)N[C@H]1c2ccccc2CC1O)C(C)C (stereo not given in full) | > 200 | – | – |
| CC(C)[C@@H](C(=O)N[C@H]1c2ccccc2CC1O)[C@@H](O)[C@H](O)[C@H](CC1CCCCC1)NC(=O)c1ncccc1OCCOc1ccccc1 (stereo not given in full) | > 200 | – | – |
| CC[C@H](C)[C@H](NC(=O)[C@H](C(C)C)[C@@H](O)[C@H](O)[C@H](CC1CCCCC1)NC(=O)c1ccccc1)C(=O)NCc1nc2ccccc2[nH]1 | 36 | – | – |
| CCC(C)[C@H](NC(=O)[C@H](C(C)C)[C@@H](O)[C@H](O)C(CC1CCCCC1)NC(=O)c1ncccc1OCSc1ccccc1)C(=O)NCc1nc2ccccc2[nH]1 (stereo not given in full) | 140 | 0 | – |
| COCCOCCOc1ccccc1C(=O)N[C@@H](CC1CCCCC1)[C@@H](O)[C@H](O)[C@H](C(=O)N[C@H]1c2ccccc2CC1O)C(C)C (stereo not given in full) | 200 | – | – |
| CCC(C)[C@H](NC(=O)[C@H](C(C)C)[C@@H](O)[C@H](O)[C@H](CC1CCCCC1)NC(=O)c1ccc(C)cc1OCCOc1ccccc1)C(=O)NCc1nc2ccccc2[nH]1 (stereo not given in full) | 48 | – | 48 |
| CC(C)[C@@H](C(=O)N[C@H]1c2ccccc2CC1O)[C@@H](O)[C@H](O)[C@H](CC1CCCCC1)NC(=O)c1ccccc1OCCOc1ccccc1 (stereo not given in full) | > 200 | – | – |
| CCC(C)[C@H](NC(=O)[C@H](C(C)C)[C@@H](O)[C@H](O)C(CC1CCCCC1)NC(=O)C(Cc1c[nH]cn1)NC(=O)COc1cccc2ccccc12)C(=O)NCc1ccccn1 (stereo not given in full) | < 1 | – | – |
| CC(C)[C@@H](C(=O)N[C@H]1c2ccccc2CC1O)[C@@H](O)[C@H](O)C(CC1CCCCC1)NC(=O)c1ncccc1OCSc1ccccc1 (stereo not given in full) | 600 | 0 | – |
| CC[C@H](C)[C@H](NC(=O)[C@H](C(C)C)[C@@H](O)[C@H](O)[C@H](CC1CCCCC1)NC(=O)C1CCCCC1)C(=O)NCc1ccccn1 | 22 | – | – |
| CCC(C)[C@H](NC(=O)[C@H](C(C)C)[C@@H](O)[C@H](O)C(CC1CCCCC1)NC(=O)c1ccccc1OCSc1ccccc1)C(=O)NCc1nc2ccccc2[nH]1 (stereo not given in full) | 5 | 86 | – |
| CCC(C)[C@H](NC(=O)[C@H](C(C)C)[C@@H](O)[C@H](O)[C@H](CC1CCCCC1)NC(=O)c1ncccc1OCCOc1ccccc1)C(=O)NCc1nc2ccccc2[nH]1 (stereo not given in full) | > 200 | – | 0 |
| CC(C)[C@@H](C(=O)N[C@H]1c2ccccc2CC1O)[C@@H](O)[C@H](O)[C@H](CC1CCCCC1)NC(=O)c1ccccc1 (stereo not given in full) | 16 | – | – |
| CCC(C)[C@H](NC(=O)[C@H](C(C)C)[C@@H](O)[C@H](O)[C@H](CC1CCCCC1)NC(=O)CCOCCOc1ccccc1)C(=O)NCc1nc2ccccc2[nH]1 (stereo not given in full) | 4 | – | 65 |
| CC(C)[C@@H](C(=O)N[C@H]1c2ccccc2CC1O)[C@@H](O)[C@H](O)[C@H](CC1CCCCC1)NC(=O)CCOCCOc1ccccc1 (stereo not given in full) | > 200 | – | – |
| CC(C)[C@@H](C(=O)N[C@H]1c2ccccc2CC1O)[C@@H](O)[C@H](O)C(CC1CCCCC1)NC(=O)c1ccccc1OCSc1ccccc1 (stereo not given in full) | 200 | 0 | – |
| CCC(C)[C@H](NC(=O)[C@H](C(C)C)[C@@H](O)[C@H](O)[C@H](CC1CCCCC1)NC(=O)c1ccccc1OCCOCCOC)C(=O)NCc1nc2ccccc2[nH]1 (stereo not given in full) | 5 | – | 56 |
| COCCOCCOCCOc1cccnc1C(=O)NC(CC1CCCCC1)[C@@H](O)[C@H](O)[C@H](C(=O)N[C@H]1c2ccccc2CC1O)C(C)C (stereo not given in full) | > 200 | – | – |

Reference: ChEMBL document CHEMBL1127016, “Inhibitors of the protease from human immunodeficiency virus: synthesis, enzyme inhibition, and antiviral activity of a series of compounds containing the dihydroxyethylene transition-state isostere” (J Med Chem, 1993)
